In ChEMBL document CHEMBL5661979, “Pharmacological inhibition of BMK1 suppresses tumor growth through promyelocytic leukemia protein” (Cancer Cell, 2010):
The source made the active and inactive calls. The calls are words filed in the database; no cut-off is given here.

Legend:
[1] = target: T1, EKC/KEOPS complex subunit TP53RK (Homo sapiens) (UniProt Q96S44); assay: Inhibition of PRPK in human HeLa cells lysate at 10 uM pre incubated for 15 mins followed by ATP acyl phosphate probe addition and measured after 10 mins by LC-MS/MS analysis relative to control; format: subcellular; conditions: time 25.0 min
T1 sequence (whole entry): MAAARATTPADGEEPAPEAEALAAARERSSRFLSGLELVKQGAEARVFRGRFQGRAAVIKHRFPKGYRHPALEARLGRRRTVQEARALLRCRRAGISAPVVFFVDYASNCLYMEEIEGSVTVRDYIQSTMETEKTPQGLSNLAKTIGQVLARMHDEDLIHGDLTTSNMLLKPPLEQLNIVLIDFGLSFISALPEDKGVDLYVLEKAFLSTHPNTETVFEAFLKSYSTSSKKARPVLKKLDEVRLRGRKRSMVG

[2] = target: T2, Mixed lineage kinase domain-like protein (Homo sapiens) (UniProt Q8NB16); assay: Inhibition of MLKL in human HeLa cells lysate at 50 uM pre incubated for 15 mins followed by ADP acyl phosphate probe addition and measured after 10 mins by LC-MS/MS analysis relative to control; format: subcellular; conditions: time 25.0 min
T2 sequence (whole entry): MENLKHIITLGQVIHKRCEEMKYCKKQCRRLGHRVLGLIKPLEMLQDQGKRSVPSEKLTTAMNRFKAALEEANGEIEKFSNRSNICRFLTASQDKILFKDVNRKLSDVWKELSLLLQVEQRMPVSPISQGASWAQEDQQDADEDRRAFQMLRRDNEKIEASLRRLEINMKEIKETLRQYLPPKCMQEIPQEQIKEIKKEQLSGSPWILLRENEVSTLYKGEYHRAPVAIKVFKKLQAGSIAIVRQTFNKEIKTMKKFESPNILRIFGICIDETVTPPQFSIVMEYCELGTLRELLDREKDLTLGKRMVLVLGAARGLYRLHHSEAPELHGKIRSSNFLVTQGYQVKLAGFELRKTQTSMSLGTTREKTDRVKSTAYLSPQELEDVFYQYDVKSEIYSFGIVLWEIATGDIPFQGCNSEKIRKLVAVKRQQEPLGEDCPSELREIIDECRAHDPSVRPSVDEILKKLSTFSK

[3] = target: Cyclin-dependent kinase 2 (Homo sapiens, UniProt P24941); assay: Inhibition of CDK2 K1 site in human HeLa cells lysate at 2 uM pre incubated for 15 mins followed by ATP acyl phosphate probe addition and measured after 10 mins by LC-MS/MS analysis relative to control; format: subcellular; conditions: time 25.0 min
Method in brief: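 KiNativ profiling in HeLa lysate (5 mg/mL total protein). Lysate incubated 15 min with inhibitor at 50, 10, 2, 0.8 or 0 μM. ATP or ADP acylphosphate probe then added (5 μM final) and reacted 10 min. Reaction stopped with urea and analysed by targeted MS, using up to four fragment ions per kinase peptide-probe conjugate. % inhibition taken against untreated lysate. Run in duplicate.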

[4] = tested on: HeLa; assay: Antitumor activity against human HeLa cells xenografted in NOD/SCID mouse assessed as reduction tumor growth at 50 mg/kg, ip administered on day 14 post implantation measured after 28 days; format: functional, organism-based; conditions: time 14.0 day
Method in brief: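 HeLa cells (5×10^5, in DMEM) were injected s.c. into the right flank of 6-week-old Nod/Scid mice on day 0. Dosing was 50 mg/kg i.p. twice daily, starting on day 1, 7 or 14 and continuing to day 28; controls received carrier. 6 mice per treated group. Tumors were measured every 2–3 days.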

[5] = Inhibition of KHS1/2 in human HeLa cells lysate at 50 uM pre incubated for 15 mins followed by ATP acyl phosphate probe addition and measured after 10 mins by LC-MS/MS analysis relative to control; conditions: 25 min, condition cancer
[6] = target: T3, Dual specificity mitogen-activated protein kinase kinase 7 (Homo sapiens) (UniProt O14733); assay: Inhibition of MAP2K7 in human HeLa cells lysate at 2 uM pre incubated for 15 mins followed by ADP acyl phosphate probe addition and measured after 10 mins by LC-MS/MS analysis relative to control; format: subcellular; conditions: time 25.0 min
T3 sequence (whole entry): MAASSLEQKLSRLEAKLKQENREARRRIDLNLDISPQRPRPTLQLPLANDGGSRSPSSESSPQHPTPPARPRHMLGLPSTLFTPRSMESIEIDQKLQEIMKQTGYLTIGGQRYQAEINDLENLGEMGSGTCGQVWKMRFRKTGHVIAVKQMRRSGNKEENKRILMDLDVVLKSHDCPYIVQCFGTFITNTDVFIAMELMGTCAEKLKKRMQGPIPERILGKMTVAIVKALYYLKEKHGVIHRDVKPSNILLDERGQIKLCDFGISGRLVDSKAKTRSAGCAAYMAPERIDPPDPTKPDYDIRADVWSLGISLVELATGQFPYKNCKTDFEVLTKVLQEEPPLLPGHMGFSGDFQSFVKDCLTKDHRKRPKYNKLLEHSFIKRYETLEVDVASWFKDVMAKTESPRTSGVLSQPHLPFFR

[7] = target: Dual specificity mitogen-activated protein kinase kinase 4 (Homo sapiens, UniProt P45985); assay: Inhibition of MAP2K4 in human HeLa cells lysate pre incubated for 15 mins followed by ADP acyl phosphate probe addition and measured after 10 mins by LC-MS/MS analysis; format: subcellular
Chain of Dual specificity mitogen-activated protein kinase kinase 4 (P45985 whole entry): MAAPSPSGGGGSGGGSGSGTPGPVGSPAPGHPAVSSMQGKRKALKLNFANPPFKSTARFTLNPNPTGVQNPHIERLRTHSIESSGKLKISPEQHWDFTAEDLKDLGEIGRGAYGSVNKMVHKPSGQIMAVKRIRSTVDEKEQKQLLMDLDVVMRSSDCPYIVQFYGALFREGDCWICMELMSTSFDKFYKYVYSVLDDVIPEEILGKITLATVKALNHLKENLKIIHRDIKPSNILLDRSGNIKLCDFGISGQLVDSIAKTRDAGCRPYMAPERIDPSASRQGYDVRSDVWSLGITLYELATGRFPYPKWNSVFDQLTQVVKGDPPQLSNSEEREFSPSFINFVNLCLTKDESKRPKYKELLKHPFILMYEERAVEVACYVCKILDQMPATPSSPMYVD

[8] = target: Serine/threonine-protein kinase 38 (Homo sapiens, UniProt Q15208); assay: Inhibition of NDR1 in human HeLa cells lysate at 50 uM pre incubated for 15 mins followed by ATP acyl phosphate probe addition and measured after 10 mins by LC-MS/MS analysis relative to control; format: subcellular; conditions: time 25.0 min
[9] = target: Glycogen synthase kinase-3 beta (Homo sapiens, UniProt P49841); assay: Inhibition of GSK3B isoform 2 in human HeLa cells lysate at 50 uM pre incubated for 15 mins followed by ADP acyl phosphate probe addition and measured after 10 mins by LC-MS/MS analysis relative to control; format: subcellular; conditions: time 25.0 min
[10] = target: Mitogen-activated protein kinase 14 (Homo sapiens, UniProt Q16539); assay: Inhibition of P38a in human HeLa cells lysate pre incubated for 15 mins followed by ATP acyl phosphate probe addition and measured after 10 mins by LC-MS/MS analysis; format: subcellular
Chain of Mitogen-activated protein kinase 14 (Q16539 whole entry): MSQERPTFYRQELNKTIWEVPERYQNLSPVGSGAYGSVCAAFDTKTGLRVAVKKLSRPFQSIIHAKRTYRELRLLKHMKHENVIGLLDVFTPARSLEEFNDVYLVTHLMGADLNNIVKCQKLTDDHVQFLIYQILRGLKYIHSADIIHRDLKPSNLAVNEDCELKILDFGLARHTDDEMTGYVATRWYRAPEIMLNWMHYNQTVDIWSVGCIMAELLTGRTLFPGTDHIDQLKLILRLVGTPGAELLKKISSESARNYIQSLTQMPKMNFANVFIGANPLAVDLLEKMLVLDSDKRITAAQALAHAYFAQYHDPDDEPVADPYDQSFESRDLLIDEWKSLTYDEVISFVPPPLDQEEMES

[11] = target: DNA-dependent protein kinase catalytic subunit (Homo sapiens, UniProt P78527); assay: Inhibition of PRKDC in human HeLa cells lysate at 2 uM pre incubated for 15 mins followed by ATP acyl phosphate probe addition and measured after 10 mins by LC-MS/MS analysis relative to control; format: subcellular; conditions: time 25.0 min
Chain of DNA-dependent protein kinase catalytic subunit (P78527 whole entry): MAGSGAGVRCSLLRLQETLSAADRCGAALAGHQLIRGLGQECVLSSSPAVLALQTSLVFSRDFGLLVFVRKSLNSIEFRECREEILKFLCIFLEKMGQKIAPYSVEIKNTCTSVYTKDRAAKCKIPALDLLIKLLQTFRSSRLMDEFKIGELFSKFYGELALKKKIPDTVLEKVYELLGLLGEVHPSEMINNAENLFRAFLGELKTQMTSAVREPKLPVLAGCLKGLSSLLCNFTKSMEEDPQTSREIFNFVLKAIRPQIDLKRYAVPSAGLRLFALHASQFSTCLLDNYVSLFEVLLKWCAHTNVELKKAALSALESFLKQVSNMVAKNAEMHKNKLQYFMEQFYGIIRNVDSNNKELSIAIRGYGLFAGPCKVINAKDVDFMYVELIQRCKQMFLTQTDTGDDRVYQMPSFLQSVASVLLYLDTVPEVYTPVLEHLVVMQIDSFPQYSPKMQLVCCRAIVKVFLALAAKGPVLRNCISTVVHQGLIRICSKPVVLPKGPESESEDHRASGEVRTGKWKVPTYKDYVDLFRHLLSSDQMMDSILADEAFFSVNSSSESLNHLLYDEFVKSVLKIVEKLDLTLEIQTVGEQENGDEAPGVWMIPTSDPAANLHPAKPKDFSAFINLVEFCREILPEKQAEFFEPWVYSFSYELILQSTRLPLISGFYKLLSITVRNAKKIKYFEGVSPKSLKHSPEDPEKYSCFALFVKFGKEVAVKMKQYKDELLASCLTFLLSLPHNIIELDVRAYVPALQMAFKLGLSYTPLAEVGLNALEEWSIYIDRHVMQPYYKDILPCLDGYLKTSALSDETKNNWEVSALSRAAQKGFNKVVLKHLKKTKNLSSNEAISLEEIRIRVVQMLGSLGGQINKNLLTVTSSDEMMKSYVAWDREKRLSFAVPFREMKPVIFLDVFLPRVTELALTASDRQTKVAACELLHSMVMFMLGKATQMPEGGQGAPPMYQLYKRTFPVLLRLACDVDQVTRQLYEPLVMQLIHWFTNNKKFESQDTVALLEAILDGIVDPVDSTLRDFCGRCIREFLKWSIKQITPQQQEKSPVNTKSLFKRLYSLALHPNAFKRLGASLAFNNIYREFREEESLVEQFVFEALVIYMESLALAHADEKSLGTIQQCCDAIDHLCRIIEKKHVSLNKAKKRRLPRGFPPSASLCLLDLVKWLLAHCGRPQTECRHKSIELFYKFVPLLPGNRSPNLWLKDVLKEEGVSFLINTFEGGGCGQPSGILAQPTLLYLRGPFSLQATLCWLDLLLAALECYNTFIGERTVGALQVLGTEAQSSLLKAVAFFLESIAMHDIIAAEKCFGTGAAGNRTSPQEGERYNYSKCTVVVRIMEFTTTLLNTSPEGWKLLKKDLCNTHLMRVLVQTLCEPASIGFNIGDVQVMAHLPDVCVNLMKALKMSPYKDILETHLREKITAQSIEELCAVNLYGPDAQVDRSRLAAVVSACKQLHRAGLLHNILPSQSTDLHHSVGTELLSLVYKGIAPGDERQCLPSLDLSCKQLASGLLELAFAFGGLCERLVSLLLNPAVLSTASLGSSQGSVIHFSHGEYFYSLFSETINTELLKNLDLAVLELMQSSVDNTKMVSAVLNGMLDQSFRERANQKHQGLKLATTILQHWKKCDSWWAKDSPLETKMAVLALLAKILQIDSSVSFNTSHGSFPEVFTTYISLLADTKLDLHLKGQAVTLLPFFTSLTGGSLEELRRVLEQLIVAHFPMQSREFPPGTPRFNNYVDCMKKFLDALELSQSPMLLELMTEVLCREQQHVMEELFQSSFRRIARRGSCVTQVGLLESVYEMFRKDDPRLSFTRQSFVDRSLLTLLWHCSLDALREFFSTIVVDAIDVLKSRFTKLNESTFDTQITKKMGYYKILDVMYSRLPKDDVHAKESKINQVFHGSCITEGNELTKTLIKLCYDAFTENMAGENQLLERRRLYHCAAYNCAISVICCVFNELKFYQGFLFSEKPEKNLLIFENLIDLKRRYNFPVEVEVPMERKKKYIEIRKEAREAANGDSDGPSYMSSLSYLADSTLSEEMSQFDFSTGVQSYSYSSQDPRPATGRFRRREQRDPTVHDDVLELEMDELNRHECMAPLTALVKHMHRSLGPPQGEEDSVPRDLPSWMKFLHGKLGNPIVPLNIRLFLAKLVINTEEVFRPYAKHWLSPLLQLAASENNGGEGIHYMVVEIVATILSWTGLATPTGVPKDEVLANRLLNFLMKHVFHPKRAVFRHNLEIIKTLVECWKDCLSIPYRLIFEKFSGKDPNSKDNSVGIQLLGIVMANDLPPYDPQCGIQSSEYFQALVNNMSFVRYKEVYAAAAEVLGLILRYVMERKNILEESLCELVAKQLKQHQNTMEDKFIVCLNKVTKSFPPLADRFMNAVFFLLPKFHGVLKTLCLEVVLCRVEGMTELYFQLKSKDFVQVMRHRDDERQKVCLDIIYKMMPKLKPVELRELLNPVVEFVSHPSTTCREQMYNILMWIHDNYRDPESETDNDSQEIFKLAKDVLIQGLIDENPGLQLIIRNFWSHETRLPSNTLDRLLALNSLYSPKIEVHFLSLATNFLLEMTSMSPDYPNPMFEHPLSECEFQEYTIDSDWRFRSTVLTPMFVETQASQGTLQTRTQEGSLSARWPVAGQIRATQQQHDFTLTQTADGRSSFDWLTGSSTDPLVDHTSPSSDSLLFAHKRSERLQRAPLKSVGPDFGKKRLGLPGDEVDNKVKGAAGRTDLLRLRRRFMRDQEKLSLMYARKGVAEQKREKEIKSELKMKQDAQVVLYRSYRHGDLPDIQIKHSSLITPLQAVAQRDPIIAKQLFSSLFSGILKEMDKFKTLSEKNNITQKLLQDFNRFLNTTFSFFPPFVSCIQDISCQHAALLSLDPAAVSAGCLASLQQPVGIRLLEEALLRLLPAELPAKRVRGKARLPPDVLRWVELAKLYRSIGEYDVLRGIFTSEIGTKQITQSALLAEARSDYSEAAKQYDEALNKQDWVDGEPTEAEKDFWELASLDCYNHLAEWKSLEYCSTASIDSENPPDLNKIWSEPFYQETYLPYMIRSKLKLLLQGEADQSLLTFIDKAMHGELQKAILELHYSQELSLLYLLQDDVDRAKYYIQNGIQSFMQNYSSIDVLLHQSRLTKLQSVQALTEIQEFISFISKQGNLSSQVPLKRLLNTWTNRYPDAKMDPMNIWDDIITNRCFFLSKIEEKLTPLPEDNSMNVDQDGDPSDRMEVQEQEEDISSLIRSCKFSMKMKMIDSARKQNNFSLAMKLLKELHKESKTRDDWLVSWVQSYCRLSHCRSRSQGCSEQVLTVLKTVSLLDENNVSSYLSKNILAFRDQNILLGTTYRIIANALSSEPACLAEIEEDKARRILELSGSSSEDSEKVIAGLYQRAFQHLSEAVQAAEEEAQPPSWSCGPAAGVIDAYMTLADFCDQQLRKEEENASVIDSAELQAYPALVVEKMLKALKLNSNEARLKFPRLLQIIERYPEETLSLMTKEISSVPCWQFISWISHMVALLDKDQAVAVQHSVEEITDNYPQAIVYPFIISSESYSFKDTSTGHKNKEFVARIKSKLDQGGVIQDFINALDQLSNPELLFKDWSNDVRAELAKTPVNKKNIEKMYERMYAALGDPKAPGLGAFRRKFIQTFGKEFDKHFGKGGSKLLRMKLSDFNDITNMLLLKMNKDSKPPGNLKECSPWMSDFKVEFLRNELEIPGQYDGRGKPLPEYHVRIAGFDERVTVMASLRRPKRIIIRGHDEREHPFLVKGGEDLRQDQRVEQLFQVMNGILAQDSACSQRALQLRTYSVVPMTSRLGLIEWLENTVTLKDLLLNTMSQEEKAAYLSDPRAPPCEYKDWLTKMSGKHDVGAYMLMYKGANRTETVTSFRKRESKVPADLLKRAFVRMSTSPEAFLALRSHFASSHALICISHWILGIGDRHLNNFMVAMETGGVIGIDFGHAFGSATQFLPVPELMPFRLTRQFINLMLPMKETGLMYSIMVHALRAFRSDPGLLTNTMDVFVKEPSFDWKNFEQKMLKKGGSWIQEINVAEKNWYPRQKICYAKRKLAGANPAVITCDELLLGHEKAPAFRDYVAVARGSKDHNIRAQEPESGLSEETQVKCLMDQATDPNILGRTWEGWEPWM

[12] = target: Serine/threonine-protein kinase 24 (Homo sapiens, UniProt Q9Y6E0); assay: Inhibition of MST3 in human HeLa cells lysate at 2 uM pre incubated for 15 mins followed by ATP acyl phosphate probe addition and measured after 10 mins by LC-MS/MS analysis relative to control; format: subcellular; conditions: time 25.0 min
[13] = target: Interferon-induced, double-stranded RNA-activated protein kinase (Homo sapiens, UniProt P19525); assay: Inhibition of PKR in human HeLa cells lysate at 2 uM pre incubated for 15 mins followed by ATP acyl phosphate probe addition and measured after 10 mins by LC-MS/MS analysis relative to control; format: subcellular; conditions: time 25.0 min

**Q.** With `CCOc1cc(N2CCC(O)CC2)ccc1Nc1ncc2c(n1)N(C)c1ccccc1C(=O)N2C` as the molecule, how does the inhibition [1] read?
**A.** -9.7%

**Q.** What about the inhibition [2] of the same molecule?
**A.** -6.7%

**Q.** What about the inhibition [3] of the same molecule?
**A.** -2.9%

**Q.** And the Activity [4]?
**A.** Active

**Q.** What about the inhibition at 50 µM [5] of the same molecule?
**A.** 2.5%

**Q.** And the inhibition [6]?
**A.** 17.9%

**Q.** And the IC50 [7]?
**A.** > 50 µM

**Q.** What about the inhibition [8] of the same molecule?
**A.** 5.3%

**Q.** What about the inhibition [9] of the same molecule?
**A.** 5.1%

**Q.** And the IC50 [10]?
**A.** > 50 µM

**Q.** And the inhibition [11]?
**A.** 0.6%

**Q.** What about the inhibition [12] of the same molecule?
**A.** -3.8%

**Q.** What about the inhibition [13] of the same molecule?
**A.** -2.6%
